These results are taken from ChEMBL document CHEMBL1250450, “Well-defined regions of the Plasmodium falciparum reticulocyte binding protein homologue 4 mediate interaction with red blood cell membrane” (J Med Chem, 2010).

One may read the inhibition as the share of the control response that was lost under treatment. One may read the Kd as the equilibrium constant for the complex coming apart.

Test [1] deals with Plasmodium falciparum. Briefly: Antiplasmodial activity against Plasmodium falciparum FCB2 assessed as inhibition of merozoite invasion of human erythrocytes at 0.93 mg/mL after 18 hrs using hydroethidine staining by flow cytometry. It counts as functional. Also on record: scale not given: the % may be the effect or the level left. Summed up:
(§1)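 Schizont-synchronized P. falciparum FCB-2 cultures incubated in triplicate with peptide (100 and 200 μM) using normal RBCs or, for the neuraminidase line, neuraminidase-treated RBCs. 37 °C for 18 h under 5% O2, 5% CO2, 90% N2. Cells washed with PBS, hydroethidine-labeled, read by flow cytometry (FL2). Inhibition controls were EGTA- and chloroquine-treated infected RBCs; uninfected RBCs served as invasion control.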
On the technique in general: Flow cytometry measures light scatter and fluorescence of single cells or particles in a stream.

The test system of test [2] is Plasmodium falciparum. The experiment in a line: Antiplasmodial activity against Plasmodium falciparum FCB2 assessed as inhibition of merozoite invasion of human erythrocytes at 1.85 mg/mL after 18 hrs using hydroethidine staining by flow cytometry. The format is functional. Also on record: scale not given: the % may be the effect or the level left. The essentials:
as §1

Test [3] relates to Plasmodium falciparum. The experiment in a line: Antiplasmodial activity against Plasmodium falciparum FCB2 assessed as inhibition of merozoite invasion of human erythrocytes at 1.9 mg/mL after 18 hrs using hydroethidine staining by flow cytometry. Further details: scale not given: the % may be the effect or the level left. The format is functional. Summed up:
as §1

Test [4] is filed under the species Homo sapiens. Briefly: Binding affinity of radio labeled compound to 25 kDa RBC membrane receptor in human RBC cross-linked with bis-(sulfosuccinimidyl)suberate by autoradiography using SDS-PAGE. The essentials: (§2)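 Radioiodinated peptide (chloramine-T method) incubated with 2.1 × 10^7 human RBCs, then cross-linked with BS3 (1 mg/mL) for 1 h at 4 °C. Reaction stopped with Tris-HCl. Membranes lysed (Tris/NaCl/EDTA/PMSF), mixed with Laemmli buffer, spun 15000g for 15 min, resolved on 12% SDS-PAGE against prestained markers.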

For test [5], the species on record is Homo sapiens. The experiment in a line: Binding affinity to RBC membrane receptor in 1 mg/mL trypsin pretreated human RBC relative to untreated RBC. Summed up: (§3)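 Human RBCs (60% hematocrit) treated 1 h at 37 °C with neuraminidase (150 μU/mL), chymotrypsin (1 mg/mL) or trypsin (1 mg/mL). Standard radiolabeled-peptide binding then run on treated cells at 20% hematocrit. Binding expressed relative to untreated RBCs set as 100%.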

The species entered for test [6] is Homo sapiens. The experiment in a line: Binding affinity of radio labeled compound to 32 kDa RBC membrane receptor in human RBC cross-linked with bis-(sulfosuccinimidyl)suberate by autoradiography using SDS-PAGE. The essentials: as §2
For test [7], the species on record is Homo sapiens. The experiment in a line: Binding affinity of radio labeled compound to 22 kDa RBC membrane receptor in human RBC cross-linked with bis-(sulfosuccinimidyl)suberate by autoradiography using SDS-PAGE. The essentials: as §2
Test [8] is filed under the species Homo sapiens. Briefly: Binding affinity to RBC membrane receptor in 1 mg/mL chymotrypsin pretreated human RBC relative to untreated RBC. The essentials:
as §3

The species entered for test [9] is Homo sapiens. Briefly: Binding affinity to RBC membrane receptor in human RBC assessed as specific binding activity measured as ratio of specifically bound peptide/added peptide by gamma counter. Summed up:
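1 × 10^8 healthy-donor RBCs incubated in triplicate with four rising concentrations of 125I-peptide (0-560 nM), with or without unlabeled peptide, then washed in HBS (pH 7.4) and gamma-counted. Specific binding (total minus nonspecific) plotted against added peptide; the slope is the specific binding activity. The HABP cutoff is ≥2%.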

Test [10] deals with Plasmodium falciparum. The experiment in a line: Antiplasmodial activity against Plasmodium falciparum FCB2 assessed as inhibition of merozoite invasion of neuraminidase pretreated human erythrocytes at 200 uM after 18 hrs using hydroethidine staining by flow cytometry. The format is functional. Summed up: as §1
The species entered for test [11] is Homo sapiens. Briefly: Binding affinity to RBC membrane receptor in 150 uU/mL neuraminidase pretreated human RBC relative to untreated RBC. Summed up:
as §3

The subject of test [12] is Plasmodium falciparum. The experiment in a line: Antiplasmodial activity against Plasmodium falciparum FCB2 assessed as inhibition of merozoite invasion of human erythrocytes at 200 uM after 18 hrs using hydroethidine staining by flow cytometry. The settings on record: FCB2, 18 h. The format is functional. The essentials:
as §1

Test [13] is described as follows: Binding affinity to RBC membrane receptor in human RBC assessed as dissociation constant by gamma counter. Summed up: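 Saturation assay: 7.5 × 10^7 human RBCs incubated in triplicate with 125I-peptide over 0-2200 nM, with or without 6 nmol unlabeled peptide. Cells washed in HBS and counted by gamma counter. Kd, Hill coefficient and sites per cell came from Hill analysis.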

The species named for test [14] is Homo sapiens. Briefly: Binding affinity of radio labeled compound to 20 kDa RBC membrane receptor in human RBC cross-linked with bis-(sulfosuccinimidyl)suberate by autoradiography using SDS-PAGE. The essentials: as §2

Calls of active or inactive are those of the source.

With `CCN(CC)CCCC(C)Nc1ccnc2cc(Cl)ccc12` (stereo not given) [CHLOROQUINE], the Activity was 96% in the test on Plasmodium falciparum [1] and 97% with Plasmodium falciparum [2].

On to `O=C(O)CN(CCOCCOCCN(CC(=O)O)CC(=O)O)CC(=O)O` [EGTAZIC ACID], for which the Activity with Plasmodium falciparum [3] is 90%.

Take H-QIYKNELKDRIKETQTKINL-OH: the outcome in the test listed under Homo sapiens [4], in the test filed under Homo sapiens [6], in the test listed under Homo sapiens [7] and in the test filed under Homo sapiens [14] was Active. For the same molecule, the Activity in the test listed under Homo sapiens [5] is 0.03%; in the test listed under Homo sapiens [8], 288%; in the test filed under Homo sapiens [9] it was over 2%; in the test filed under Homo sapiens [11], 128%. The inhibition at 200 µM with Plasmodium falciparum [10] amounted to 49%; with Plasmodium falciparum [12], 47%. Besides, the Kd in [13] turned out to be 590 nM.

As to H-YNKNNIKDIYQQFKNIQQQL-OH, the outcome in the test filed under Homo sapiens [4], in the test filed under Homo sapiens [6], in the test listed under Homo sapiens [7] and in the test listed under Homo sapiens [14] was Active. The Activity is 87% in the test filed under Homo sapiens [5], 114% in the test listed under Homo sapiens [8], over 2% in the test filed under Homo sapiens [9] and 153% in the test filed under Homo sapiens [11]. Besides, the inhibition at 200 µM with Plasmodium falciparum [10] was 49%; in the test on Plasmodium falciparum [12], 46%. Besides, in test [13], the Kd came to 400 nM.
